Assay results published in ChEMBL document CHEMBL1122658, “Amnesia-reversal activity of a series of N-[(disubstituted-amino)alkyl] -2-oxo-1-pyrrolidineacetamides, including pramiracetam” (1984).

Assays:
Format in all cases: functional
Conditions in all cases: route intraperitoneal
Mus musculus [1] = assay: Ability to reverse electroconvulsive shock induced amnesia in mice, after administering intraperitoneally at a dose of 20 mg/kg
Method in brief: (§1)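 Male CF-1 mice (20-25 g), five groups of 20, trained in one trial on step-through inhibitory avoidance (darkened chamber). ECS given 2 h after training. Test drug or vehicle placebo injected ip 2 h after ECS, 1 h before retention test. Entry into box within 60 s scored as amnesia. % reversal = (drug − base-line ECS+placebo)/(ceiling no-ECS+placebo − base-line) ×100.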

Mus musculus [2] = assay: Ability to reverse electroconvulsive shock (ECS) induced amnesia in mice, after administering intraperitoneally, at a dose of 80 mg/kg; method in brief: as §1
Mus musculus [3] = assay: Ability to reverse electroconvulsive shock (ECS) induced amnesia in mice, after administering intraperitoneally, at a dose of 5 mg/kg; method in brief: as §1
Mus musculus [4] = assay: Ability to reverse electroconvulsive shock (ECS) induced amnesia in mice, after administering intraperitoneally, at a dose of 80.0 mg/kg; method in brief: as §1
Mus musculus [5] = assay: Ability to reverse electroconvulsive shock induced amnesia in mice, after administering intraperitoneally at a dose of 20.0 mg/kg; method in brief: as §1
Mus musculus [6] = assay: Ability to reverse electroconvulsive shock induced amnesia in mice, after administering intraperitoneally at a dose of 5 mg/kg; method in brief: as §1
Mus musculus [7] = assay: Ability to reverse electroconvulsive shock induced amnesia in mice, after administering intraperitoneally at a dose of 2.5 mg/kg; method in brief: as §1
Mus musculus [8] = assay: Ability to reverse electroconvulsive shock (ECS) induced amnesia in mice, after administering intraperitoneally, at a dose of 10.0 mg/kg; method in brief: as §1
Mus musculus [9] = assay: Ability to reverse electroconvulsive shock induced amnesia in mice, after administering intraperitoneally at a dose of 1.25 mg/kg; method in brief: as §1
Mus musculus [10] = assay: Ability to reverse electroconvulsive shock (ECS) induced amnesia in mice, after administering intraperitoneally, at a dose of 160 mg/kg; method in brief: as §1
Mus musculus [11] = assay: Ability to reverse electroconvulsive shock (ECS) induced amnesia in mice, after administering intraperitoneally, at a dose of 0.31 mg/kg; method in brief: as §1
Mus musculus [12] = assay: Ability to reverse electroconvulsive shock (ECS) induced amnesia in mice, after administering intraperitoneally, at a dose of 0.63 mg/kg; method in brief: as §1
Mus musculus [13] = assay: Compound was evaluated for the ability to reverse electroconvulsive shock (ECS) induced amnesia in mice, after administering intraperitoneally, at a dose of 40 mg/kg; method in brief: as §1

| Structure (SMILES) | Amnesia reversal (Mus musculus [1]) [%] | Amnesia reversal (Mus musculus [2]) [%] | Amnesia reversal (Mus musculus [3]) [%] | Amnesia reversal (Mus musculus [4]) [%] | Amnesia reversal (Mus musculus [5]) [%] | Amnesia reversal (Mus musculus [6]) [%] | Amnesia reversal (Mus musculus [7]) [%] | Amnesia reversal (Mus musculus [9]) [%] | Amnesia reversal (Mus musculus [12]) [%] | also measured |
| --- | --- | --- | --- | --- | --- | --- | --- | --- | --- | --- |
| CC(CNC(=O)CN1C(=O)CCC1C)N1CCCCC1 (centres undefined) | 36 | 45 | 18 | – | – | – | – | – | – | – |
| NC(=O)CN1CCC(c2ccccc2)C1=O (centres undefined) | – | – | – | 33 | 17 | 8 | – | – | – | – |
| CCC1CCC(=O)N1CC(=O)NCCN1C(C)CCCC1C (centres undefined) | 40 | 27 | 27 | – | – | – | – | – | – | – |
| N[C@@H]1C[C@H]1c1ccccc1.N[C@H]1C[C@@H]1c1ccccc1 [TRANYLCYPROMINE] | – | – | – | – | – | 15 | 5 | 10 | – | Amnesia reversal (Mus musculus [8]): 10% |
| CC1CC(C)N(CCCNC(=O)CN2CCCC2=O)C(C)(C)C1 (centres undefined) | 18 | 45 | 9 | – | – | – | – | – | – | – |
| CC1CCCC(C)N1CCCNC(=O)CN1C(=O)CCC1(C)C (centres undefined) | 58 | – | 25 | 50 | – | – | – | – | – | Amnesia reversal (Mus musculus [10]): 33% |
| C1CCc2nnnn2CC1.O=C(O)c1cccnc1 | 0 | 9 | – | – | – | 0 | – | – | – | – |
| Cn1c(=O)c2c(ncn2C)n(C)c1=O [CAFFEINE] | – | – | 0 | – | – | – | 10 | 0 | 5 | Amnesia reversal (Mus musculus [11]): 10% |
| C=C(C)[C@@H]1[C@H]2OC(=O)[C@@H]1[C@]1(O)C[C@H]3OC34C(=O)O[C@H]2[C@@]41C.CC(C)(O)[C@@H]1[C@H]2OC(=O)[C@@H]1[C@]1(O)C[C@H]3OC34C(=O)O[C@H]2[C@@]41C (some centres undefined) [PICROTOXIN] | – | – | – | – | – | 5 | 5 | 5 | 5 | Amnesia reversal (Mus musculus [11]): 5% |
| C[C@H](N)Cc1ccccc1 [DEXTROAMPHETAMINE] | – | – | – | – | – | – | – | 40 | 15 | Amnesia reversal (Mus musculus [11]): 10% |
| CCC1CCCC(CC)N1CCCNC(=O)CN1CCCC1=O (centres undefined) | – | – | 42 | 17 | 42 | – | 0 | 0 | – | – |
| CC1CCCC(C)N1CCNC(=O)CCN1CCCC1=O (centres undefined) | – | – | – | 17 | 42 | 33 | – | – | – | – |
| CC1CCCC(C)N1CCCNC(=O)CN1CC(c2ccccc2)CC1=O (centres undefined) | 0 | 50 | 0 | – | – | – | – | – | – | – |
| CC(C(=O)NCCCN1C(C)CCCC1C)N1CCCC1=O (centres undefined) | – | 23 | – | – | 50 | 8 | – | – | – | Amnesia reversal (Mus musculus [10]): 30% |
| CC(C)N(CCNC(=O)CN1CCCC1=O)C(C)C [PRAMIRACETAM] | – | – | – | 18 | 82 | 96 | 60 | 30 | 0 | – |
| CC1CCC(=O)N1CC(=O)NCCCN(C(C)C)C(C)C (centres undefined) | 0 | 30 | 40 | – | – | – | – | – | – | Amnesia reversal (Mus musculus [10]): 20% |
| CC(C)N(C)CCNC(=O)CN1CCCC1=O | 0 | 0 | 21 | – | – | – | – | – | – | – |
| [Cl-].[Li+] [CHLOROLITHIUM] | – | 20 | – | – | 25 | 15 | 15 | 10 | 15 | Amnesia reversal (Mus musculus [13]): 30%; Amnesia reversal (Mus musculus [8]): 30% |
| CC1CCCC(C)N1CCNC(=O)CN1CCCCC1=O (centres undefined) | – | – | – | 60 | 10 | 20 | – | – | – | – |
| CC1CCCC(C)N1CCNC(=O)CN1C(=O)CCC1(C)C (centres undefined) | 22 | 44 | – | – | – | – | – | – | – | Amnesia reversal (Mus musculus [10]): 80% |
| COC(=O)C(c1ccccc1)C1CCCCN1 (centres undefined) [METHYLPHENIDATE] | – | – | – | – | 15 | 15 | 10 | 15 | – | Amnesia reversal (Mus musculus [8]): 10% |
| CC1CCC(=O)N1CC(=O)NCCCN1C(C)CCCC1C (centres undefined) | 30 | 10 | 0 | – | – | – | – | – | – | – |

| Structure (SMILES) | Amnesia reversal (Mus musculus [1]) [%] | Amnesia reversal (Mus musculus [2]) [%] | Amnesia reversal (Mus musculus [3]) [%] | Amnesia reversal (Mus musculus [4]) [%] | Amnesia reversal (Mus musculus [5]) [%] | Amnesia reversal (Mus musculus [6]) [%] | Amnesia reversal (Mus musculus [7]) [%] | Amnesia reversal (Mus musculus [9]) [%] | Amnesia reversal (Mus musculus [12]) [%] | also measured |
| --- | --- | --- | --- | --- | --- | --- | --- | --- | --- | --- |
| CC(C)CN(CCNC(=O)CN1CCCC1=O)CC(C)C | – | – | – | 15 | 25 | 54 | 33 | 25 | – | Amnesia reversal (Mus musculus [8]): 25% |
| CC(CNC(=O)CN1CCCC1=O)N1CCCCC1 (centres undefined) | 0 | 0 | 0 | – | – | – | – | – | – | – |
| CC(C)N(CCCNC(=O)CN1CCCC1=O)C(C)C | – | – | – | 30 | 20 | 30 | 0 | 9 | 0 | – |
| CC(C(=O)NCCN1C(C)CCCC1C)N1CCCC1=O (centres undefined) | 42 | 61 | 17 | – | – | – | – | – | – | – |
| CC(C)N(CCCNC(=O)CN1CC(c2ccccc2)CC1=O)C(C)C (centres undefined) | – | – | – | 27 | 55 | 82 | 45 | 0 | 9 | – |
| CC1CCCC(C)N1CCCNC(=O)CN1CCCC1=O (centres undefined) | – | – | – | 100 | 55 | 50 | 33 | 25 | – | Amnesia reversal (Mus musculus [10]): 60% |
| CN(C)CCCNC(=O)CN1CCCC1=O | – | – | – | 46 | 46 | 31 | – | – | – | – |
| NC(=O)CN1CC(c2ccccc2)CC1=O (centres undefined) | – | – | – | 0 | 0 | 15 | 0 | 0 | 0 | – |
| O=C(CN1CCCC1=O)NCCN1CCCCC1 | – | – | – | 0 | 0 | 45 | 45 | 64 | 18 | – |
| CC1CCC(=O)N1CC(=O)NCCN(C(C)C)C(C)C (centres undefined) | 0 | 56 | 0 | – | – | – | – | – | – | – |
| CC(C)N(CCCCNC(=O)CN1CCCC1=O)C(C)C | – | – | – | 15 | 31 | 31 | 8 | 8 | 0 | – |
| C[C@@H]1CCC[C@H](C)N1CCNC(=O)CN1CCCC1=O | – | – | – | 10 | 70 | 70 | 50 | 20 | 10 | – |
| CC1CCCC(C)N1CCNC(=O)CN1CC(c2ccccc2)CC1=O (centres undefined) | 44 | 33 | 67 | – | – | – | 40 | 10 | 0 | – |
| COC(=O)[C@H]1[C@@H](OC(=O)c2ccccc2)C[C@@H]2CC[C@H]1N2C [COCAINE] | – | – | – | – | – | 10 | 15 | 10 | 10 | Amnesia reversal (Mus musculus [11]): 15% |
| CCN(CC)CCNC(=O)CN1CCCC1=O | 46 | 31 | 15 | – | – | – | – | – | – | – |
| C[C@H]1CCC[C@H](C)N1CCNC(=O)CN1CCCC1=O | – | – | 48 | 17 | 25 | – | 82 | 45 | – | – |
| CC1CCC(=O)N1CC(=O)NCCN1C(C)CCCC1C (centres undefined) | 36 | 0 | 55 | – | – | – | 67 | 58 | 33 | – |
| CN1CCC[C@H]1c1cccnc1 [NICOTINE] | – | – | – | – | – | 0 | 5 | 0 | 5 | Amnesia reversal (Mus musculus [11]): 20% |
| CCC1CCC(=O)N1CC(=O)NCCN(C(C)C)C(C)C (centres undefined) | – | – | – | – | 17 | 58 | 58 | 20 | 20 | Amnesia reversal (Mus musculus [8]): 60% |
| CN(C)CCCN1c2ccccc2Sc2ccc(Cl)cc21 [CHLORPROMAZINE] | – | – | – | – | – | 0 | 0 | 10 | 20 | Amnesia reversal (Mus musculus [11]): 15% |
| CN(C)CCNC(=O)CN1CCCC1=O.Cl | – | – | 50 | – | – | – | – | – | – | – |
| CCN(CC)CCNC(=O)CN1CC(c2ccccc2)CC1=O (centres undefined) | – | – | – | 8 | 0 | 42 | 27 | 0 | 0 | – |
